How the values were obtained:
Parameters in all cases: dose 5 mg/kg, dosed compound name [14C]CS-1036, route oral
Settings in all cases: in vivo
[1] = Drug uptake in albino F344/DuCrlCrlj rat mandibular gland assessed as ng equivalent of CS-1036 at 5 mg/kg, po after 72 hrs by liquid scintillation counting; format: ADME, organism-based
Spleen [2] = assay: Drug uptake in albino F344/DuCrlCrlj rat spleen assessed as ng equivalent of CS-1036 at 5 mg/kg, po after 8 hrs by liquid scintillation counting; format: ADME, organism-based
Pancreas = assay: Drug uptake in albino F344/DuCrlCrlj rat pancreas at 5 mg/kg, po after 168 hrs by liquid scintillation counting; format: ADME, organism-based
[3] = Drug uptake in albino F344/DuCrlCrlj rat brown fat at 5 mg/kg, po after 336 hrs by liquid scintillation counting; format: ADME, organism-based, Brown adipose tissue
[4] = Drug uptake in albino F344/DuCrlCrlj rat fat assessed as ng equivalent of CS-1036 at 5 mg/kg, po after 168 hrs by liquid scintillation counting; format: ADME, organism-based, Adipose tissue
Outline: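 Male F344/DuCrlCrlj rats (bought at 7 weeks, acclimatized 5–6 days; 159–167 g; n = 3 per time point) received a single oral dose of [14C]CS-1036 at 5 mg/kg. White adipose tissue was collected after abdominal aortic bleeding at 1, 4, 8, 24, 72, 168 or 336 h. Samples were counted by LSC with external-standard efficiency correction. Results were converted to ng equivalents per g from specific activity and sample weight.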

[5] = Drug uptake in albino F344/DuCrlCrlj rat eyeball assessed as ng equivalent of CS-1036 at 5 mg/kg, po after 8 hrs by liquid scintillation counting; format: ADME, organism-based
Zone of skin [6] = assay: Drug uptake in albino F344/DuCrlCrlj rat skin at 5 mg/kg, po after 24 hrs by liquid scintillation counting; format: ADME, organism-based
Liver [7] = assay: Drug uptake in albino F344/DuCrlCrlj rat liver at 5 mg/kg, po after 72 hrs by liquid scintillation counting; format: ADME, organism-based
Cerebellum = assay: Drug uptake in albino F344/DuCrlCrlj rat cerebellum assessed as ng equivalent of CS-1036 at 5 mg/kg, po after 72 hrs by liquid scintillation counting; format: ADME, organism-based
Adrenal gland = assay: Drug uptake in albino F344/DuCrlCrlj rat adrenal gland at 5 mg/kg, po after 1 hr by liquid scintillation counting; format: ADME, organism-based
Spleen [8] = assay: Drug uptake in albino F344/DuCrlCrlj rat spleen at 5 mg/kg, po after 8 hrs by liquid scintillation counting; format: ADME, organism-based
Plasma = assay: Drug uptake in albino F344/DuCrlCrlj rat plasma assessed as ng equivalent of CS-1036 at 5 mg/kg, po after 8 hrs by liquid scintillation counting; format: ADME, organism-based
Large intestine = assay: Drug uptake in albino F344/DuCrlCrlj rat large intestine at 5 mg/kg, po after 72 hrs by liquid scintillation counting; format: ADME, organism-based
[9] = Drug uptake in albino F344/DuCrlCrlj rat trachea at 5 mg/kg, po after 1 hr by liquid scintillation counting; format: ADME, organism-based
Blood [10] = assay: Drug uptake in albino F344/DuCrlCrlj rat blood assessed as ng equivalent of CS-1036 at 5 mg/kg, po after 168 hrs by liquid scintillation counting; format: ADME, organism-based
Outline: (§1)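 Male F344/DuCrlCrlj rats (159–167 g; n = 3 per time point) received a single oral dose of [14C]CS-1036 at 5 mg/kg. Blood was taken from the abdominal aorta at 1, 4, 8, 24, 72, 168 and 336 h. Radioactivity was counted by LSC with external-standard efficiency correction. Results were converted to ng equivalent of CS-1036/ml using specific activity and sample volume, and reported as mean + S.D.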

Heart [11] = assay: Drug uptake in albino F344/DuCrlCrlj rat heart assessed as ng equivalent of CS-1036 at 5 mg/kg, po after 8 hrs by liquid scintillation counting; format: ADME, organism-based
[12] = Drug uptake in albino F344/DuCrlCrlj rat skeletal muscle assessed as ng equivalent of CS-1036 at 5 mg/kg, po after 8 hrs by liquid scintillation counting; format: ADME, organism-based, Muscle tissue
[13] = Drug uptake in albino F344/DuCrlCrlj rat urinary bladder at 5 mg/kg, po after 336 hrs by liquid scintillation counting; format: ADME, organism-based
[14] = Drug uptake in albino F344/DuCrlCrlj rat skeletal muscle assessed as ng equivalent of CS-1036 at 5 mg/kg, po after 72 hrs by liquid scintillation counting; format: ADME, organism-based, Muscle tissue
Cerebrum [15] = assay: Drug uptake in albino F344/DuCrlCrlj rat cerebrum at 5 mg/kg, po after 336 hrs by liquid scintillation counting; format: ADME, organism-based
Outline: (§2)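 Single oral [14C]CS-1036 at 5 mg/kg was given to male rats (159–167 g; n = 3). Cerebrum was collected after aortic bleeding at 1, 4, 8, 24, 72, 168 or 336 h, weighed, and homogenized in 2 volumes of saline. A 0.5 ml aliquot was solubilized in Soluene-350 and counted by LSC with external-standard correction. Results are in ng equivalent/g tissue from specific activity and sample weight.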

Heart [16] = assay: Drug uptake in albino F344/DuCrlCrlj rat heart assessed as ng equivalent of CS-1036 at 5 mg/kg, po after 336 hrs by liquid scintillation counting; format: ADME, organism-based
Spleen [17] = assay: Drug uptake in albino F344/DuCrlCrlj rat spleen assessed as ng equivalent of CS-1036 at 5 mg/kg, po after 168 hrs by liquid scintillation counting; format: ADME, organism-based
[18] = Drug uptake in albino F344/DuCrlCrlj rat testis at 5 mg/kg, po after 4 hrs by liquid scintillation counting; format: ADME, organism-based
Stomach = assay: Drug uptake in albino F344/DuCrlCrlj rat stomach assessed as ng equivalent of CS-1036 at 5 mg/kg, po after 72 hrs by liquid scintillation counting; format: ADME, organism-based
Zone of skin [19] = assay: Drug uptake in albino F344/DuCrlCrlj rat skin assessed as ng equivalent of CS-1036 at 5 mg/kg, po after 4 hrs by liquid scintillation counting; format: ADME, organism-based
Liver [20] = assay: Drug uptake in albino F344/DuCrlCrlj rat liver at 5 mg/kg, po after 24 hrs by liquid scintillation counting; format: ADME, organism-based
[21] = Drug uptake in albino F344/DuCrlCrlj rat trachea assessed as ng equivalent of CS-1036 at 5 mg/kg, po after 24 hrs by liquid scintillation counting; format: ADME, organism-based
Blood [22] = assay: Drug uptake in albino F344/DuCrlCrlj rat blood at 5 mg/kg, po after 1 hr by liquid scintillation counting; format: ADME, organism-based; outline: as §1
Cerebrum [23] = assay: Drug uptake in albino F344/DuCrlCrlj rat cerebrum at 5 mg/kg, po after 168 hrs by liquid scintillation counting; format: ADME, organism-based; outline: as §2
Small intestine [24] = assay: Drug uptake in albino F344/DuCrlCrlj rat small intestine assessed as ng equivalent of CS-1036 at 5 mg/kg, po after 168 hrs by liquid scintillation counting; format: ADME, organism-based
Small intestine [25] = assay: Drug uptake in albino F344/DuCrlCrlj rat small intestine at 5 mg/kg, po after 24 hrs by liquid scintillation counting; format: ADME, organism-based
Small intestine [26] = assay: Drug uptake in albino F344/DuCrlCrlj rat small intestine at 5 mg/kg, po after 336 hrs by liquid scintillation counting; format: ADME, organism-based

C[C@H]1O[C@@H](O[C@H]2[C@H](O)[C@@H](O)[C@@H](O[14C@H]3[14C@H](O)[14CH2]N[14C@@H]3[14CH2]O)O[C@@H]2CO)[C@H](O)[C@@H](O)[C@@H]1O
Radiolabel recovery [1]: 9.5 ngequiv/g
Radiolabel recovery (Spleen [2]): 84.1 ngequiv/g
Radiolabel recovery (Pancreas): 79.2 ngequiv/g
Radiolabel recovery [3]: 54.3 ngequiv/g
Radiolabel recovery [4]: 64 ngequiv/g
Radiolabel recovery [5]: 18.9 ngequiv/g
Radiolabel recovery (Zone of skin [6]): 53.9 ngequiv/g
Radiolabel recovery (Liver [7]): 446 ngequiv/g
Radiolabel recovery (Cerebellum): 6.4 ngequiv/g
Radiolabel recovery (Adrenal gland): 32.2 ngequiv/g
Radiolabel recovery (Spleen [8]): 84.8 ngequiv/g
Radiolabel recovery (Plasma): 10.8 ngequiv/ml
Radiolabel recovery (Large intestine): 65.1 ngequiv/g
Radiolabel recovery [9]: 41.1 ngequiv/g
Radiolabel recovery (Blood [10]): 3.52 ngequiv/ml
Radiolabel recovery (Heart [11]): 8.3 ngequiv/g
Radiolabel recovery [12]: 11.2 ngequiv/g
Radiolabel recovery [13]: 11.7 ngequiv/g
Radiolabel recovery [14]: 9.2 ngequiv/g
Radiolabel recovery (Cerebrum [15]): 4.88 ngequiv/g
Radiolabel recovery (Heart [16]): 3.63 ngequiv/g
Radiolabel recovery (Spleen [17]): 6.2 ngequiv/g
Radiolabel recovery [18]: 22.3 ngequiv/g
Radiolabel recovery (Stomach): 21.8 ngequiv/g
Radiolabel recovery (Zone of skin [19]): 9.6 ngequiv/g
Radiolabel recovery (Liver [20]): 266 ngequiv/g
Radiolabel recovery [21]: 7.1 ngequiv/g
Radiolabel recovery (Blood [22]): 60.5 ngequiv/ml
Radiolabel recovery (Cerebrum [23]): 6.2 ngequiv/g
Radiolabel recovery (Small intestine [24]): 5.5 ngequiv/g
Radiolabel recovery (Small intestine [25]): 94.4 ngequiv/g
Radiolabel recovery (Small intestine [26]): 6.54 ngequiv/g

— ChEMBL document CHEMBL3526002, “Tissue distribution and identification of radioactivity components at elimination phase after oral administration of [¹⁴C]CS-1036, an α-amylase inhibitor, to rats” (Drug Metab Dispos, 2013)
